By inhibition in vivo is commonly meant the change of the read-out against control, counted positive when it falls. Broadly, the ED50 is the dose at which the effect has come halfway, by size or by number of responders. High values mean a need for a large dose, low ones an effect at a small dose. For orientation: IC50 means the point on the concentration scale where inhibition reaches its midpoint.

Consider six molecules from ChEMBL document CHEMBL1123462, “Indolo[2,1-c][1,4]benzodiazepines: a new class of antiallergic agents” (J Med Chem, 1986).

Type in all cases: functional
Assay [1] deals with Rattus norvegicus. In words: Compound was tested for the inhibition of rat passive cutaneous anaphylaxis (PCA) at 10 mg/kg dose ip (1h pretreatment). Particulars: route intraperitoneal.
Assay [2] relates to Rattus norvegicus. Nature of the assay: Compound was tested for the inhibition of rat passive cutaneous anaphylaxis (PCA) at 10 mg/kg dose ip. The settings on record: route intraperitoneal.
In assay [3] the test system is Rattus norvegicus. Nature of the assay: Compound was tested for the inhibition of rat passive cutaneous anaphylaxis (PCA) administered intraperitoneally. The settings on record: ip. The procedure, abridged:
(§1)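 Male Sprague-Dawley rats were given 0.05 mL of high-titer IgE rat anti-ovalbumin antiserum intradermally. 24 h later: iv ovalbumin plus Evans Blue in saline, with simultaneous intradermal serotonin and histamine. Drug given ip 1 h before antigen. At 30 min, skin was reflected and wheal size and colour scored against a chart. %inhibition = (1 − mean treated/mean control score)×100. Dunnett's test, p ≤ 0.05.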

In assay [4] the test system is Rattus norvegicus. Nature of the assay: Compound was tested for the inhibition of rat passive cutaneous anaphylaxis (PCA) at 0.37 mg/kg dose ip (1h pretreatment). The settings on record: route intraperitoneal. The method, boiled down:
as §1

In assay [5] the test system is Cavia porcellus. Nature of the assay: Inhibition of guinea pig ALA at a dose of 1 mg/kg after 24 hr postdosing orally. Particulars: route oral. The procedure, abridged: (§2)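 Guinea pigs were sensitized with egg albumin 1 mg sc plus pertussis vaccine adjuvant. Two weeks later they were anesthetized (pentobarbital 65 mg/kg ip) and cannulated. Drug was given ip or orally at 1 mg/kg. Challenge with egg albumin 0.5 mg/kg iv at 1, 7, 8 or 24 h post-dose, with bronchoconstriction measured. %inhibition given as mean ± SD.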

Assay [6] relates to Rattus norvegicus. Nature of the assay: Compound was tested for percent inhibition, at 3.3 mg/kg administered intraperitoneally against histamine by Dunnett's test. Particulars: ip, route intraperitoneal. The method, boiled down:
as §1

The test system of assay [7] is Cavia porcellus. Nature of the assay: Inhibition of guinea pig ALA at a dose of 1 mg/kg after 7 hr postdosing intraperitoneally. The settings on record: ip, route intraperitoneal. The method, boiled down: as §2
Assay [8] relates to Rattus norvegicus. Nature of the assay: Compound was tested for percent inhibition, at 3.3 mg/kg administered intraperitoneally against rat passive cutaneous anaphylaxis by Dunnett's test. Particulars: ip, route intraperitoneal. The procedure, abridged: as §1
Assay [9] relates to Cavia porcellus. In words: Inhibition of guinea pig ALA at a dose of 1 mg/kg after 1 hr postdosing intraperitoneally 1 h. Particulars: ip, route intraperitoneal. The method, boiled down: as §2
Assay [10] deals with Rattus norvegicus. In words: Compound was tested for percent inhibition, at 0.37 mg/kg administered intraperitoneally against histamine. Particulars: ip, route intraperitoneal. The procedure, abridged: as §1
The test system of assay [11] is Rattus norvegicus. Nature of the assay: Compound was tested for percent inhibition, at 3.3 mg/kg administered intraperitoneally against serotonin by Dunnett's test. Particulars: ip, route intraperitoneal. The method, boiled down:
as §1

Assay [12] deals with Cavia porcellus. Nature of the assay: Inhibition of guinea pig ALA at a dose of 1 mg/kg after 8 hr postdosing orally. The settings on record: route oral. The procedure, abridged: as §2
Assay [13] relates to Cavia porcellus. Nature of the assay: Compound was tested for the inhibition of guinea pig active lung anaphylaxis (ALA) administered intravenously. The settings on record: iv. The procedure, abridged:
(§3)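 Guinea pigs were sensitized with egg albumin 1 mg sc plus Bordetella pertussis vaccine adjuvant. Two weeks later: pentobarbital 65 mg/kg ip, then trachea, jugular vein and carotid cannulated. Drug given iv before an iv egg albumin challenge (0.5 mg/kg). Airway resistance (bronchoconstriction) and arterial pressure monitored. %inhibition given as mean ± SE; ED50 iv with 95% confidence limits.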

For assay [14], the system named is Cavia porcellus. In words: Inhibition of guinea pig ALA at a dose of 1 mg/kg after 24 hr postdosing intraperitoneally. The settings on record: ip, route intraperitoneal. The procedure, abridged:
as §2

Assay [15] relates to Rattus norvegicus. In words: Compound was tested […] for the inhibition of serotonin release in rat peritoneal cell.
The test system of assay [16] is Cavia porcellus. In words: Inhibition of guinea pig ALA at a dose of 1 mg/kg after 1 hr postdosing orally 1 h. Particulars: route oral. The method, boiled down: as §2
In assay [17] the test system is Rattus norvegicus. In words: Compound was tested for percent inhibition, at 0.37 mg/kg administered intraperitoneally against serotonin by Dunnett's test. Particulars: ip, route intraperitoneal. The method, boiled down: as §1
In assay [18] the test system is Cavia porcellus. In words: Compound was tested for the inhibition of guinea pig active lung anaphylaxis (ALA) at 0.01 mg/kg iv. The method, boiled down: as §3

`c1ccc2c(c1)Cn1c(cc3ccccc31)C(N1CCCCC1)=N2`: in the assay with Rattus norvegicus [1], the inhibition in vivo at 10 mg/kg amounted to 27.4%.

Consider `OC1CCN(C2=Nc3ccccc3Cn3c2cc2ccccc23)CC1`, for which the inhibition in vivo at 10 mg/kg in the assay on Rattus norvegicus [1] came out at 40.2%.

In the case of `O=C1Nc2ccccc2Cn2c1cc1ccccc12`, in the assay on Rattus norvegicus [2], the inhibition in vivo at 10 mg/kg amounted to 23.2%.

In the assay on Rattus norvegicus [3], `CCCCN1CCN(C2=Nc3ccccc3Cn3c2cc2ccccc23)CC1` came in with an ED50 of 1.32 mg/kg. Further, in the assay with Rattus norvegicus [4], the inhibition in vivo at 0.37 mg/kg came out at 39.9%.

In the case of `CCOC(=O)N1CCN(C2=Nc3ccccc3Cn3c2cc2ccccc23)CC1`, the ED50 in the assay with Rattus norvegicus [3] is 0.67 mg/kg. In addition, the inhibition in vivo at 0.37 mg/kg in the assay on Rattus norvegicus [4] worked out at 38.7%.

In the case of `CN1CCN(C2=Nc3ccccc3Cn3c2cc2ccccc23)CC1`, the inhibition in vivo at 1 mg/kg in the assay on Cavia porcellus [5] came to 61%; in the assay on Cavia porcellus [7] it was 75%; with Cavia porcellus [9] it was 74%; with Cavia porcellus [12], 87%; with Cavia porcellus [14] it was 26%; in the assay on Cavia porcellus [16], 51%. For the same molecule, the figures for the inhibition in vivo at 3.3 mg/kg in the assay with Rattus norvegicus [6], in the assay on Rattus norvegicus [8] and in the assay with Rattus norvegicus [11] were 63.3%, 100% and 65.9%, respectively. Further, the ED50 with Rattus norvegicus [3] worked out at 0.19 mg/kg; in the assay with Cavia porcellus [13] it was 0.01 mg/kg. Further, the inhibition in vivo at 0.37 mg/kg in the assay with Rattus norvegicus [4] came to 93.6%; with Rattus norvegicus [10], 58.2%; in the assay on Rattus norvegicus [17], 50.9%. Further, half-maximal inhibition in the assay with Rattus norvegicus [15] (IC50) was put at 15.9 µM. In addition, the inhibition in vivo at 0.01 mg/kg with Cavia porcellus [18] was 41%.
